Results from different studies.
Protocols differ between the studies behind these lines.
Antigen peptide transporter 1/Antigen peptide transporter 2: Antigen peptide transporter 1/Antigen peptide transporter 2 (Homo sapiens, UniProt Q03518+Q03519)
Slc6a3: Sodium-dependent dopamine transporter (Slc6a3, Rattus norvegicus, UniProt P23977)

CSCC[C@H](NC(=O)[C@@H]1CCCN1C(=O)[C@H](CCCNC(=N)N)NC(=O)[C@H](CC(C)C)NC(=O)[C@@H]1CCCN1C(=O)[C@@H](NC(=O)[C@H](C)N)C(C)C)C(=O)N[C@H](C(=O)N[C@@H](Cc1ccc(O)cc1)C(=O)N[C@@H](C)C(=O)O)[C@@H](C)O
IC50 (Antigen peptide transporter 1/Antigen peptide transporter 2; ligand displacement): 5000 nM

CC[C@H](C)[C@H](NC(=O)[C@H](CC(C)C)NC(=O)[C@@H](N)CO)C(=O)NCC(=O)N[C@@H](CCCCN)C(=O)N[C@H](C(N)=O)C(C)C
EC50 (Proteinase-activated receptor 2 (F2RL1, Homo sapiens, UniProt P55085); calcium signal, agonist): 5800 nM

O=c1c(O)c(-c2ccc(O)c(O)c2)oc2cc(O)cc(O)c12
IC50 (CX3C chemokine receptor 1 (CX3CR1, Homo sapiens, UniProt P49238); β-arrestin recruitment, antagonist): 4500 nM

COc1ccc2cccc(C(CO)CNC(=O)CF)c2c1 (centres unmarked)
EC50 (Melatonin receptor type 1B (MTNR1B, Homo sapiens, UniProt P49286); cAMP, agonist, TR-FRET): 17.8 nM

CC(NC(C)(C)C)C(=O)c1ccccc1 (centres unmarked)
IC50 (Slc6a3; transporter uptake, inhibitor, radiometric): 1310 nM

COC(=O)C(NC(=O)c1cn(CCCCCO)c2ccccc12)C(C)(C)C (centres unmarked)
IC50 (Cannabinoid receptor 1 (Cnr1, Rattus norvegicus, UniProt P20272); ligand displacement, radioligand; cell membranes): 106 nM

CC[C@H](C)[C@H](NC(=O)[C@H](C)NC(=O)CN)C(=O)N[C@@H](CC(=O)O)C(=O)N[C@@H](CCCCN)C(=O)N1CCC[C@H]1C(=O)N[C@H](C(=O)N[C@@H](CC(C)C)C(=O)N[C@@H](CCCCN)C(=O)O)[C@@H](C)CC
IC50 (Antigen peptide transporter 1/Antigen peptide transporter 2; ligand displacement): 8200 nM

CNC(C)C(=O)c1cccc(Cl)c1 (centres unmarked)
IC50 (Slc6a3; transporter uptake, inhibitor, radiometric): 342 nM
